Data from ChEMBL document CHEMBL4513216, “Probing the Open Global Health Chemical Diversity Library for Multistage-Active Starting Points for Next-Generation Antimalarials” (ACS Infect Dis, 2020).

Assay: Toxicity liver stage against HepG2, at 10uM
Type: cell-based
Design: test concentration 10 uM, cell line HepG2-A16-CD81EGFP
Conditions: human, HepG2-A16-CD81EGFP cells; read-out: INHIBITION
In short: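 Uninfected HepG2-A16-CD81EGFP cells, 3 × 10^3 per well, 1536-well, plated on prespotted compound at 10 μM final, parasite-free screening media added to match infected plates; puromycin 10 μM positive, DMSO 0.5% negative; run in parallel with 48 h PbLuc assay at 37 °C, 5% CO2; viability by CellTiter-Glo luminescence, normalized to controls.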

| SMILES | cytotoxicity at 10 µM [%] |
| --- | --- |
| O=C(NCc1cccs1)NCC(O)c1ccoc1 (stereo not given) | -11.9 |
| CNC(=O)CN1CCOCC2(C1)CN(Cc1csnn1)CCO2 (stereo not given) | -89.3 |
| Clc1ccc(Cc2nc(CNCCn3cccn3)cs2)cc1 | -1.86 |
| Cc1nccn1C1CCCN(C(=O)CCOCC(F)(F)F)C1 (stereo not given) | -11.4 |
| COc1ccccc1CC(=O)N1CC[C@H](O)[C@]2(CCCO2)C1 | -6.75 |
| CCc1nonc1NC(=O)C(C)Oc1ccccc1F (stereo not given) | 12 |
| Cc1cnc(C(=O)NCC(c2ccc(C)o2)N2CCOCC2)cn1 (stereo not given) | -7.2 |
| Cc1cnc(NCc2cnn(C)c2)nc1-c1cnn(C)c1 | 52.1 |
| CN1Cc2c(C(=O)Nc3cccnc3)ncn2-c2ccccc2S1(=O)=O | -4 |
| CNS(=O)(=O)c1ccc(C(=O)NCCNc2ncccn2)cc1 | -5.95 |
| Cc1ccc(N(CCC#N)C(=O)CN2CCCC2c2cccs2)cc1 (stereo not given) | -3.75 |
| NC(=O)c1cnc(NC2CCN(C(=O)C3CC3)CC2)c(Cl)c1 | -14.2 |
| CCOC(=O)c1n[nH]cc1CN1CCOC(Cc2ccc(OC)cc2)C1 (stereo not given) | -0.734 |
| c1cnc(-c2nc(CNCCn3cccn3)cs2)nc1 | -10.3 |
| COc1ccc(-n2cc3[nH]c(=O)[nH]n3c2=O)cc1 | -0.106 |
| CC(C)(C)c1nc(CNc2ccccc2SCCC(N)=O)cs1 | 23.5 |
| CC(=O)N1CCN(c2cncc(C3CCNCC3)n2)CC1 | 16.8 |
| Cc1nc(C2CCCN2C(=O)Cc2ccc3c(c2)OCO3)nc(O)c1C (stereo not given) | -34.9 |
| CC(Cn1cccn1)NC(=O)NCCc1cnn(C)c1 (stereo not given) | -0.0611 |
| CC(C)c1cc(C(=O)N2C[C@@H]3CC[C@H]2CN(Cc2cscn2)C3)no1 | 1.27 |
| O=C(NCCNc1ccc(C(F)(F)F)cn1)c1cc(Cl)ccc1F | -8.27 |
| CO[C@@H]1CCN(Cc2ccoc2)[C@@H]2CN(Cc3ccco3)C[C@@H]21 | 8.1 |

| SMILES | cytotoxicity at 10 µM [%] |
| --- | --- |
| Cc1nc(-c2ccsc2)ccc1C(=O)NC(C)CN1CCOCC1 (stereo not given) | -13.8 |
| Cn1cncc1CN1CCOC(Cc2ccccc2)C1 (stereo not given) | 9.43 |
| c1cnn(CCNCc2nnc(C3CC3)o2)c1 | -10.5 |
| CCCn1nccc1C(=O)Nc1nc(C)c(C)s1 | -6.19 |
| COc1cc(F)ccc1NC(=O)NCCNC(=O)OC(C)(C)C | -3.97 |
| CC(=O)N1CCC(Cc2cnc(C(=O)N3CCCC3)cn2)C1 (stereo not given) | -23.6 |
| C1CCCN(CC2CCCN(Cc3noc(C4CC4)n3)C2)CC1 (stereo not given) | -12.7 |
| CC(C)(C)C(=O)N1CCC(COCc2ccccc2)C1 (stereo not given) | 12.8 |
| Fc1cccnc1OC[C@@]12CCO[C@@H]1CCN(CC1CCOCC1)C2 | -14.6 |
| Cc1ccc(CN2CCC3(CC2)NC(=O)CC3c2ccccc2)s1 (stereo not given) | -1.39 |
| Cc1cnn(CCNCc2csc(C)n2)c1 | 5.79 |
| Cc1nccn1C1(C(=O)O)CCN(Cc2ccc3c(c2)OCCO3)CC1 | -1.53 |
| COCCC(=O)N1CCC2(CC1)CC(c1ccccc1)CN(C)C2 (stereo not given) | -14.4 |
| Cc1ccc(C2CSCCN2C(=O)c2cnsn2)o1 (stereo not given) | 5.11 |
| CS(=O)(=O)c1cc(Cl)cnc1C1CCN(C(=O)C2CC2)CC1 | 8.21 |
| CCNC(=O)C1CCCN(C(=O)Nc2cc(C#N)ccc2OCC)C1 (stereo not given) | -1.71 |
| CN(C)c1ccc(CCCNC(=O)NCC(O)c2cccs2)cc1 (stereo not given) | -2.59 |
| CC(C)c1nc(O)c2nnn(C[C@H]3CCCN(Cc4cccs4)C3)c2n1 | 10.8 |
| CN(Cc1cnc(N)nc1)CC1CCCN(CCc2ccc(Cl)cc2)C1 (stereo not given) | -0.849 |
| COCCn1ccnc1C1CCN(C(=O)C(O)c2ccc(F)cc2)CC1 (stereo not given) | 1.73 |
| CN(C)C[C@@H]1CN(C(=O)c2cc(-c3ccccc3)n[nH]2)C[C@@H]1CO | -19.9 |
| COCC(O)CN1CCC(NC(=O)c2cscc2C)CC1 (stereo not given) | -4.51 |

| SMILES | cytotoxicity at 10 µM [%] |
| --- | --- |
| Cc1cc(F)c(S(=O)(=O)NCC(C)(C)N)cc1F | 6.65 |
| CCNC(=O)N1CCC(NC(=O)NCCc2cc3ccccc3o2)C1 (stereo not given) | -51.8 |
| Cn1cc(N2C(=O)CC[C@@H]3[C@H]2CCN3CCc2ccccc2)cn1 | 15.6 |
| Cc1nn(C)cc1C1SCC(=O)Nc2c1c(O)nn2C(C)C (stereo not given) | 1.04 |
| C=C(C)COCCNC(=O)N1CCc2c(cccc2OC)C1 | 3.55 |
| Cc1cc(C(=O)N2CCC3(CCNCC3)CC2)c2cccc(C)c2n1 | -15.6 |
| CC(=O)N1CCN(C(=O)c2c(Cl)c3ccccc3n2C)CC1 | 12.5 |
| O=C(C1COCCO1)N1CCN(Cc2ccc3c(c2)CCO3)CC1 (stereo not given) | -5.99 |
| Cn1cc(-c2cc(C(F)F)n3nc(CCC(=O)O)nc3n2)cn1 | 1.61 |
| CS(=O)(=O)NCCC(=O)Nc1ccccc1N1CCc2ccccc21 | 11.9 |
| NC(=O)NC1CCN(Cc2ccc3c(c2)CCC3)CC1 | -3.19 |
| COc1ccccc1CC(=O)NCCCN1CCCC1C(=O)N(C)C (stereo not given) | -13 |
| COc1ccc(CCN2C(=O)O[C@@H]3CN(C4CCOCC4)C[C@@H]32)cc1 | 6.86 |
| CC(=O)NCCNC(=O)c1nc(C2CC2)n(-c2ccccc2Cl)n1 | 9.74 |
| CNC(=O)[C@@H](c1ccccc1OC)N1CCC[C@H]1C(=O)NC1CC1 | -4.39 |
| N#Cc1cccc(OCCN2CCCC2C(=O)Nc2nccs2)c1 (stereo not given) | 2.94 |
| CCc1nc(CN(C)C2CCN(CCS(C)(=O)=O)C2)no1 (stereo not given) | 4.45 |
| CC1(C(=O)NCc2cccnc2Oc2ccc(F)cc2F)CCCNC1 (stereo not given) | -5.68 |
| Cc1nc(C2CCN(C(=O)c3cscn3)CC2)c2sccn12 | -5.16 |
| c1ccc(-c2nc(CN3CCCC3Cn3cncn3)no2)cc1 (stereo not given) | -7.22 |
| O=C(NCc1ccccn1)[C@H]1COC[C@H]2CN(CC3CC3)C[C@H]21 | -80.8 |
| O=C(NC[C@H]1OC[C@@H]2CCN(c3ccccn3)C[C@@H]21)c1ccco1 | 1.32 |

| SMILES | cytotoxicity at 10 µM [%] |
| --- | --- |
| CCc1nc(CC(=O)N2CCCC2CN2CCCC2)cs1 (stereo not given) | 7.27 |
| Cc1nn(C)c(C)c1-c1ccc(=O)n(C(C)C(=O)NC(C)(C)C)n1 (stereo not given) | 5.75 |
| O=C(c1cccs1)N1CCCn2c(nc(CN3CCCC3)cc2=O)C1 | -3.32 |
| Cc1cc(C)n(CC2CCCCN2C(=O)CCc2ccncc2)n1 (stereo not given) | 2.1 |
| CC(OCCCNC(=O)c1cccnc1O)c1ccccc1 (stereo not given) | 4.88 |
| Cc1cnc(CNC(=O)NCc2cccnc2N(C)C)s1 | -12.4 |
| COc1ncccc1CNC(=O)CN1CCCCCC1=O | -10.4 |
| COc1ccc(N(C(=O)c2cnc(C)cn2)C(C)C)cc1F | -2.96 |
| COc1cc(OC)cc(N2CCC(NCc3cccs3)C2=O)c1 (stereo not given) | 4.63 |
| CC1(C)CC(n2cc3nc(N4CCCC4)[nH]cc-3c2=O)CC(C)(C)N1 | 9.46 |
| Cc1cnc(C(=O)N2CCCC(Cn3cc(C4CC4)nn3)C2)cn1 (stereo not given) | -1.15 |
| CC(=O)Nc1nc(SCc2ccc3c(c2)OCO3)ns1 | -8.98 |
| COCCNS(=O)(=O)c1cccc2c1CN(C(=O)c1cnccn1)CC2 | -0.432 |
| Cc1cc(C)nc(NC2CC(=O)N(C)C2)n1 (stereo not given) | 8.61 |
| COC(=O)C(C)(C)NC(=O)c1cc(COc2ccccc2OC)[nH]n1 | -4.83 |
| CC(Cn1cccn1)NC(=O)NCc1cccnc1OC1CCCC1 (stereo not given) | 4.86 |
| COc1ccc(CNC[C@H]2COCc3nc4cc(F)ccc4n32)cc1 | 1.52 |
| c1cnc(N2CCO[C@H]3[C@H](OCc4cccnc4)CC[C@@H]32)nc1 | -5.05 |
| CCc1ccc(CC(=O)N2CCN(c3nccn3C)CC2)cc1 | -0.647 |
| CC(NC(=O)NCCCN(C)C)c1ccc2c(c1)CCC(=O)N2 (stereo not given) | -8.03 |
| CC(C)(CN1CCC(Cc2ccc(CO)cc2)C1)N1CCOCC1 (stereo not given) | -2.71 |
| COc1ccc(F)c(-c2ccnc(N)c2)c1 | 8.52 |

| SMILES | cytotoxicity at 10 µM [%] |
| --- | --- |
| CC(=O)N1CCC2(C1)CN(S(=O)(=O)c1ccccc1)C2 | 3.82 |
| COc1ccc(CCCN(C)C(=O)c2cc(C(C)=O)c[nH]2)cc1OC | 2.24 |
| Cc1nnc(N2C[C@H](OCCCn3cccn3)[C@H]3OCCC[C@H]32)s1 | 13.8 |
| CCc1ccc(O)c(C(=O)NC2CCN(C(=O)OC)CC2)c1 | 1.89 |
| O=c1c(S(=O)(=O)N2CCCCC2)cccn1Cc1ccccc1Cl | 10.6 |
| CCn1ccc(-c2nnc(SCC(=O)Nc3ccc(C)cc3)n2CC)n1 | 5.11 |
| O=C(C1CCOCC1)N1CCc2ncc(CN3CCOCC3)n2CC1 | -79.6 |
| CC(=O)NCC(=O)N1CCn2cc(CN3CCCCC3)nc2C1 | -3.34 |
| COc1cc(C(C)=O)ccc1OCC(=O)c1cccn1C | 13.6 |
| CNC(=O)C1CC2(CCN(C(=O)c3csnn3)CC2)c2ccccc21 (stereo not given) | -154 |
| CSc1nccc(N2CCC(NCCN3CCOCC3)CC2)n1 | -49.5 |
| Cc1nc(CSCCC(=O)NCc2ccc(N(C)C)cc2)cs1 | -14.2 |
| Cc1ccc(CC(=O)N2CCN(CC(O)C(C)(C)C)CC2)cn1 (stereo not given) | -4.51 |
| O=S(=O)(NCC1OCCc2cn(CC3CCOCC3)nc21)C1CC1 (stereo not given) | 11.2 |
| CNC(=O)c1cc(NC(=O)NC2CC2)ccc1F | 5.13 |
| COc1cccc(C(=O)N2C[C@@H](CN(C)CCO)[C@@H](CO)C2)c1C | -4.17 |
| Cc1nc(CN2C[C@@H]3CN(C(=O)NC(C)C)C[C@@H]3C2=O)cs1 | -76.2 |
| CC(C)c1nc2c(n1C)CCN(CCCc1nc3ccccc3o1)C2 | 2.07 |
| CN(C)S(=O)(=O)N1C[C@@H]2COC[C@]2(COc2ccccn2)C1 | 0.705 |
| OCCn1ncc2c1CN(CC1CCOc3ccccc3C1)C2 (stereo not given) | -5.35 |
| O=C(NCc1ccc(Br)c(F)c1)Nc1cn[nH]c1 | -6.62 |
| C[C@H]1C[C@H]2CN(S(=O)(=O)c3ccc(F)cc3)CC[C@H]2O1 | 1.79 |
